The source of these data is ChEMBL document CHEMBL1255219, “Discovery of a β-d-2'-deoxy-2'-α-fluoro-2'-β-C-methyluridine nucleotide prodrug (PSI-7977) for the treatment of hepatitis C virus” (J Med Chem, 2010).

In series [1] the test system is Hepatitis C virus. Kind of series: Antiviral activity against HCV infected in human clone A cells. It is filed as functional, Hepacivirus hominis. As to conditions: Hepatitis C virus. Put shortly: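 Clone A replicon cells seeded at 1500 cells/well. Compounds serially diluted in G418-free culture medium and added, then incubated 4 days at 37 °C in 5% CO2. HCV RNA quantified by real-time RT-PCR as ΔCt relative to the mean no-drug control.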

Series [2] has as its system Rattus norvegicus. Briefly: AUC (0 to infinity) in rat liver assessed as 2'-F-2'-C-Methyluridine-5''-TP level at 50 mg/kg, po. Set-up: time infinity, dose 50 mg/kg, route oral. It counts as ADME, organism-based. As to conditions: in vivo. In outline:
(§1)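 Rats given a single oral gavage dose of 50 mg/kg in 0.5% carboxymethylcellulose sodium, 5 mL/kg. Livers taken at 0.5, 1, 2, 4, 6 and 12 h after CO2 sacrifice and ice-cold saline perfusion, then snap-frozen. Homogenized in 3 volumes of cold 70% methanol with 20 mM EDTA/EGTA. Triphosphate measured by LC/MS/MS (ESI, MRM negative mode), noncompartmental analysis.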

For series [3], the system named is Rattus norvegicus. Briefly: AUC (0 to t) in rat liver assessed as 2'-F-2'-C-Methyluridine-5''-TP level at 50 mg/kg, po. As to conditions: in vivo. It counts as ADME, organism-based. Set-up: dose 50 mg/kg, route oral. In outline: as §1
The test system of series [4] is Rattus norvegicus. Kind of series: Cmax in rat liver assessed as 2'-F-2'-C-Methyluridine-5''-TP level at 50 mg/kg, po. Set-up: dose 50 mg/kg, route oral. The settings on record: in vivo. It counts as ADME, organism-based. Put shortly:
as §1

Series [5] relates to Rattus norvegicus. Kind of series: Tmax in rat liver assessed as 2'-F-2'-C-Methyluridine-5''-TP level at 50 mg/kg, po. It counts as ADME, organism-based. On the set-up: dose 50 mg/kg, route oral. As to conditions: in vivo. In outline:
as §1

Series [6] in a line: Half life in human liver S9 fraction at 100 uM. It is filed as ADME, subcellular. In outline: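 Compound at 100 μM in 50 mM K2HPO4 pH 7.4 with 5 mM MgCl2. Started with 4 mg/mL human liver S9 at 37 °C. Samples at 0–24 h quenched with acetonitrile. Parent remaining measured by LC/MS/MS peak area relative to 0 h, and half-life calculated.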
The nature of series [7]: Half life in simulated intestinal fluid of pH 7.5 at 50 ug/mL. It is filed as physicochemical. Put shortly:
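Compound at 50 μg/mL in simulated gastric fluid (pH 1.2) or simulated intestinal fluid (pH 7.5), 37 °C, 20 h. Injected by reverse-phase HPLC every 2 h, peak area at 260 nm.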

Series [8] in a line: Half life in simulated gastric fluid at pH 1.2 at 50 ug/mL. It is filed as physicochemical. Put shortly:
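Compound at 50 μg/mL in simulated gastric fluid (pH 1.2) or simulated intestinal fluid (pH 7.5), 37 °C, 20 h. Injected by reverse-phase HPLC every 2 h, peak area at 260 nm. Percent parent remaining relative to 0 h, giving half-life.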

The subject of series [9] is Hepatitis C virus. Kind of series: Antiviral activity against HCV infected in human clone A cells assessed as inhibition of cellular rRNA replication at 50 uM. It counts as functional, Hepacivirus hominis.
For series [10], the species on record is Homo sapiens. Kind of series: Half life in human plasma at 100 uM.

Molecules are shown by their SMILES. Bounds are passed on as bounds.

As a reminder, the EC90 is the point of the concentration-response curve where the effect stands at 90%. A low value points to an effect from little substance. What is called Cmax is the peak of the concentration-time curve. By Tmax is commonly meant the time at which the peak concentration occurs. One may read the half-life as the time needed for the level to fall by half in the phase considered. Low values mean fast loss, high ones slow loss. As a reminder, the inhibition is the change of the read-out against control, counted positive when it falls. Regarding `CC(C)OC(=O)[C@H](C)NP(=O)(OC[C@H]1O[C@@H](n2ccc(=O)[nH]c2=O)[C@](C)(F)[C@@H]1O)Oc1ccc(Cl)cc1` (stereo not given in full), it took 420 nM to reach the 90% level in series [1] (EC90). Besides, the AUC in [2] was 8468 ng·h/g; in [3], 5143 ng·h/g. The Cmax in series [4] is listed as 339 ng/g. For the same molecule, in [5], the Tmax was found to be 1 h. The half-life at 100 µM in [6] is 0.35 h; in series [10], greater than 24 h. Moreover, the half-life at 50 ug/mL in series [7] and in [8] was greater than 20 h throughout. Besides, the inhibition at 50 µM in series [9] amounted to 0%.
